Screens as filed in PubChem BioAssay.
M4 antag: antagonists of human muscarinic M4 receptor (CHRM4) | 0.73% of 360,000 active | P08173 | inhibition, % at 3 µM | CHO-hM4 cells, ACh EC80, Fluo-8 calcium fluorescence;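 active = inhibition above its plate's cutoff, the mean inhibition of sample wells plus 3 SD, cut at about 27% in these data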;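 also: 0% = acetylcholine EC80 with DMSO and 100% = DMSO without agonist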
Target sequence (P08173 whole entry, looked up): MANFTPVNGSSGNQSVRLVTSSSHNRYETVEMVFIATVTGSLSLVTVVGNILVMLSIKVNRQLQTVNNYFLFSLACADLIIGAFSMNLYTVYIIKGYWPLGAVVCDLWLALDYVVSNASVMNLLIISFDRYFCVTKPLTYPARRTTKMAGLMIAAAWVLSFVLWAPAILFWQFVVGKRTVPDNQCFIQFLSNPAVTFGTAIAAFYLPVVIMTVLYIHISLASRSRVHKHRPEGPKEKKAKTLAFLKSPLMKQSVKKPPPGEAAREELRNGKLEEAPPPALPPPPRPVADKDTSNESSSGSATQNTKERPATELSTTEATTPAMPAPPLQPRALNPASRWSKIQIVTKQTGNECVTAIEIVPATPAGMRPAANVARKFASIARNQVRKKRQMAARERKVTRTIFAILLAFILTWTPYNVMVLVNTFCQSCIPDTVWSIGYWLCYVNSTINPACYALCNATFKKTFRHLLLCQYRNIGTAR
CHRM5 antagonist: blocks acetylcholine activation of human M5 receptor; CHO-hM5 cells, Fluo-8 calcium fluorescence, ACh EC80; inhibition, % at 3 µM; 0.59% of 360,000 active;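 active = inhibition above a per-plate cutoff, the mean of that plate's test compounds plus 3 SD, cut at about 27% in these data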;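 also: 0% = acetylcholine EC80 with DMSO and 100% = DMSO without agonist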
CHRM5 PAM: potentiates acetylcholine response at human M5 receptor; activation, % at 3 µM; P08912; CHO-K1 hM5, Fluo-8 calcium, ACh EC20 PAM; 0% = ACh EC20, 100% = ACh EC100; 0.3% of 360,000 active;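 active = activation above the run cutoff, the mean activation of all test compounds plus 3 SD, cut at about 18% in these data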
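System – CHO-K1 hM5 cells · Compound – 3 µM, single dose · Incubation – compound preincubation 140 s before EC20 acetylcholine addition · Technique – Fluo-8 calcium fluorescence · Measure – Max/basal fluorescence ratio as % of EC20–EC100 ACh window · Benchmarks – low control EC20 acetylcholine (0%), high control EC100 acetylcholine (100%) · Replication – singlicate, one well per test compound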
CHRM4 PAM: positive allosteric modulators of human muscarinic M4 receptor | P08173 | CHO-K1 hM4/Gqi5, Fluo-8 calcium fluorescence, ACh EC20; 0% = ACh EC20, 100% = maximal ACh | activation, % at 3 µM | 0.4% of 360,000 active | AID 624126;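 active = activation above its plate's cutoff, the mean activation of sample wells plus 3 SD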
M4 ag: CHRM4 agonism in calcium assay; P08173; CHO-K1 hM4/Gqi5, Fluo-8 calcium fluorescence; vehicle 0%, full acetylcholine response 100%; activation, % at 3 µM; 0.14% of 360,000 active; AID 624127;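 active = activation above the run mean over all test wells plus 3 SD, cut at about 32% in these data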;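 also: peak over basal fluorescence ratio per well then scaled between controls; 0% = DMSO wells and 100% = acetylcholine at EC100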
M5 ag: agonists of human muscarinic M5 receptor (CHRM5); P08912; CHO-K1 hM5 cells, Fluo-8 calcium fluorescence; 0% DMSO wells, 100% maximal acetylcholine response; activation, % at 3 µM; 0.19% of 360,000 active; AID 624037;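 active = activation above the run's mean over test compounds plus 3 SD, cut at about 23% in these data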;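 also: signal is peak over basal fluorescence ratio across the kinetic read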
Active calls of the source: *. The list is not random: actives were taken first. Their share in the collection is about 1.8%.

SMILES	M4 antag	CHRM5 antagonist	CHRM5 PAM	CHRM4 PAM	M4 ag	M5 ag
CCCCN1CCC(CN2C(=S)NC[C@@H]2CC(C)C)CC1	-12	3	-6	10	0	-3
COC(=O)c1ccc(N2C(c3ccsc3)=Cc3cc4c(cc3C2CC(=O)c2ccco2)OCO4)cc1 (stereo unspecified)	30*	1	-10	-14	-1	-7
COc1ccc2c(c1)C=C(CN1CCN(C3CCCC3)C(CCO)C1)CO2 (stereo unspecified)	73*	5	-20	-20	1	-16
CCN(CC)c1ccc2c(-c3ccc(S(=O)(=O)O)cc3S(=O)(=O)[O-])c3ccc(=[N+](CC)CC)cc-3oc2c1	17	8	-8	-17	78*	23
C=CCNC(=S)Nc1ccc(Cl)cc1	-9	6	5	-1	2	-1
COc1ccc(NC(=O)C(C)N2C(=O)c3ccccc3C2=O)c(OC)c1 (stereo unspecified)	-3	-18	18*	-3	0	3
O=C(CC1C(=O)NCCN1Cc1ccc(F)cc1)NC1CCCCCCC1 (stereo unspecified)	45*	-1	-4	-15	2	-7
CCOC(=O)C1CCN(C(=O)c2ccc(C)o2)CC1	100*	7	-2	2	0	3
Cc1cccnc1CN1CCN(Cc2nc(C(c3ccccc3)c3ccccc3)no2)CC1	36*	9	-36	-55	1	-19
COc1ccc(C(=O)Nc2ccc(N3CCN(C(=O)C(C)C)CC3)cc2)cc1[N+](=O)[O-]	-3	10	0	23*	1	3
CC(C)(C)CC(=O)Nc1ccc(-c2cn3cccnc3n2)cc1	-4	15	-8	-5	16	2
Cc1nc(NS(=O)(=O)c2ccccc2)sc1NC(=O)OCCN(C)C	-1	2	-17	2	1	27*
CC1=NN(C(=O)CCc2ccccc2)C(O)(c2ccncc2)C1 (stereo unspecified)	-6	0	5	8	3	9
CCOc1ccc(NC(=O)Cn2sc3nc(C)cc(C)c3c2=O)cc1	55*	5	-6	-30	18	6
Cc1cc(OCC(=O)NCCc2ccc(Cl)cc2)c2c(C)cc(=O)oc2c1	-15	-13	19*	11	0	-1
O=C(COC(=O)/C=C/c1ccc(Cl)cc1Cl)NCc1ccco1	-1	10	1	0	5	1
N#Cc1cnn2c(-c3ccc(Cl)cc3Cl)ccnc12	-4	12	-6	-2	3	2
O=C(c1ccccc1)N1CCN2C(=O)c3ccccc3C12c1ccc(Cl)cc1 (stereo unspecified)	-5	6	-14	-2	1	-11
Cn1c(=O)c2c(nc(N/N=C/c3ccc(OC(=O)c4ccco4)cc3)n2Cc2ccccc2Cl)n(C)c1=O	-24	-12	4	13	0	-1
COc1cc(OC)c(C(=O)OCC(=O)NCCc2ccccc2)cc1OC	-6	-11	0	2	2	-3
N#Cc1nc(-c2ccccc2F)oc1NCCc1ccccc1	27*	5	-9	7	0	-2
CCOc1cc(C)c(S(=O)(=O)Nc2ccc3cn[nH]c3c2)cc1C	17	30*	-16	-2	14	9
O=C(COC(=O)C1(c2ccccc2)CC1)NNC(=O)c1ccccc1F	-14	3	0	4	1	1
Cc1csc(=O)n1CC(=O)OCC(=O)NNC(=O)c1ccc(Cl)cc1	5	-4	11	9	2	4
CC(CN)(NS(=O)(=O)c1ccccc1)c1ccccc1 (stereo unspecified)	5	12	-1	-6	0	-3
SMILES	M4 antag	CHRM5 antagonist	CHRM5 PAM	CHRM4 PAM	M4 ag	M5 ag
CC1=C(C(=O)NCc2ccco2)C2(CCC(C)CC2)OC1=O (stereo unspecified)	-11	-4	1	1	1	2
Fc1ccc(NC(=S)NC2CCN(Cc3ccccc3)CC2)cc1	1	-2	-5	-9	6	-2
O=C(CC1OC(=O)c2ccccc21)Nc1cc(S(=O)(=O)N2CCOCC2)ccc1OCC(F)(F)F (stereo unspecified)	5	4	-2	1	3	1
C#CCOCCOCCOCCNc1nc(N2CCN(C(=O)CCCCCCCCCCNC(=O)Cn3cc(CCCCCN)nn3)CC2)nc(N2CCN(C(=O)CCCCCCCCCCNC(=O)[C@H]([C@@H](C)CC)n3cc(CCCCN=C(N)N)nn3)CC2)n1	41*	14	-16	-15	-1	-9
CCCCN(C1CCS(=O)(=O)C1)S(=O)(=O)c1ccc(OC)cc1 (stereo unspecified)	3	1	-3	-3	1	0
O=C(Nc1ccc(Cl)cc1)c1ccc(-n2cncn2)c([N+](=O)[O-])c1	29*	15	-12	-14	24	6
C1CC2CN(c3nc4nonc4nc3N3CCSCC3)CCN2C1 (stereo unspecified)	9	0	-5	-10	1	-8
Cc1c(Cl)cccc1NC(=O)C1CC(=O)N(C2CCCC2)C1 (stereo unspecified)	10	-1	-2	-1	0	5
O=C(NCC(=O)N1CCOCC1)c1ccc(Cl)cc1	0	1	2	4	1	-2
Cc1nn(CC(=O)NCc2ccccc2)c(C)c1[N+](=O)[O-]	-6	-3	4	2	0	0
Cc1cc(-c2ccccc2)[nH]c(=O)c1S(=O)(=O)c1ccccc1	-3	4	21*	2	3	-4
CCCCn1nnc(NC(=O)CC23CC4CC(CC(C4)C2)C3)n1	-8	3	2	15*	1	3
COc1ccc(NC(=O)C(Cl)=C(Cl)Cl)cn1	-11	6	-1	11	4	-4
O=C(Oc1cccc2c(OC(=O)N3CCOCC3)cccc12)N1CCOCC1	14	-6	8	8	0	1
CCn1c(C)nc2cc(C(=O)OC(C(F)(F)C(F)F)C(F)(F)C(F)F)ccc21	25	39*	-15	-22	15	5
Cc1ccc(NC(=O)C2CCN(S(=O)(=O)c3ccc4c(c3)NC(=O)C(C)S4)CC2)cc1C (stereo unspecified)	20	36*	-13	-14	14	-3
CC(C)N(C(=O)CN(C#N)c1nc(N(C)C)nc(N(C)C)n1)c1ccccc1	-1	-2	3	42*	0	2
O=c1c2cc(F)ccc2sn1-c1ccccc1	14	12	2	-5	30	24*
COc1ccc(S(=O)(=O)Cc2ccc(C(=O)NCCCN(C)c3ccccc3)o2)cc1	28*	8	0	-16	7	-3
